The values below come from ChEMBL document CHEMBL3797094, “Turmeric Sesquiterpenoids: Expeditious Resolution, Comparative Bioactivity, and a New Bicyclic Turmeronoid” (J Nat Prod, 2016).

For orientation: IC50 means the point on the concentration scale where inhibition reaches its midpoint. Lower therefore signals inhibition by little substance.

The structures appear in SMILES notation. Calls of active or inactive are those of the source. No cut-off for these calls is given here.

Series [1] in a line: Inhibition of TNF alpha-induced NF-kappaB (unknown origin) activation in NIH/3T3-KBF-Luc cells after 6 hrs by luciferase reporter gene assay. In kind it is cell-based. Particulars: Homo sapiens. The method, boiled down: (§1)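 NIH-3T3-KBF-Luc fibroblasts (15 × 10⁴ cells/mL) were kept at 37 °C and 5% CO2 in DMEM with 10% heat-inactivated FBS. Cells were preincubated with the compounds at rising concentrations, then stimulated with TNFα for 6 h. They were PBS-washed and lysed for 15 min at rt in Tris-phosphate pH 7.8 with 1% Triton X-100. Luciferase was read in the supernatant, with TNFα alone set as 100%.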
On the technique in general: Reporter assays use an easily measured gene product as a stand-in for the process of interest.

Series [2] is filed under the species Homo sapiens. Kind of series: Inhibition of TNF alpha-induced NF-kappaB (unknown origin) activation in NIH/3T3-KBF-Luc cells assessed as suppression of IKappaB alpha phosphorylation at 1 to 50 uM preincubated for 15 mins followed by TNF alpha stimulation for 30 mins by western blot analysis. In kind it is cell-based. The method, boiled down:
(§2)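 NIH-3T3-KBF-Luc cells were treated with the compounds for 15 min, then stimulated with TNFα (30 ng/mL) for 30 min. Lysis used Hepes pH 8.0 buffer with 0.5% NP-40 and protease/phosphatase inhibitors (15 min, 4 °C), then 10000g for 10 min. After Bradford assay, 20 μg protein was run on 10% SDS-PAGE and blotted to nitrocellulose. Blocking was 5% milk overnight; phospho-protein detection was by ECL.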
A general note: In western blotting, separated proteins are transferred to a membrane and probed.

The species entered for series [3] is Homo sapiens. Kind of series: Inhibition of TNF alpha-induced NF-kappaB (unknown origin) activation in NIH/3T3-KBF-Luc cells assessed as suppression of p65 phosphorylation at 1 to 50 uM preincubated for 15 mins followed by TNF alpha stimulation for 30 mins by western blot analysis. In kind it is cell-based. In short, it runs like this:
as §2

Series [4] is described as follows: Cytotoxicity against mouse NIH/3T3-KBF-Luc cells assessed as cell viability at 1 to 50 uM after 12 hrs by YOYO-1 staining based fluorescence assay. The conditions noted are these: nih3t3, 12 h.
The nature of series [5]: Cytotoxicity against mouse NIH/3T3-EPO-Luc cells assessed as cell viability at 1 to 50 uM after 12 hrs by YOYO-1 staining based fluorescence assay. The conditions noted are these: nih3t3, 12 h.
The subject of the next series is HeLa. Kind of series: Cytotoxicity against human HeLa-STAT3-Luc cells assessed as cell viability at 1 to 50 uM after 12 hrs by YOYO-1 staining based fluorescence assay.
Another series deals with HaCaT. As to the kind of experiment: Cytotoxicity against human HaCaT-ARE-Luc cells assessed as cell viability at 1 to 50 uM after 12 hrs by YOYO-1 staining based fluorescence assay.
The target of series [6] is T1, Nuclear factor erythroid 2-related factor 2 (Homo sapiens) (UniProt Q16236).
T1 sequence (whole entry): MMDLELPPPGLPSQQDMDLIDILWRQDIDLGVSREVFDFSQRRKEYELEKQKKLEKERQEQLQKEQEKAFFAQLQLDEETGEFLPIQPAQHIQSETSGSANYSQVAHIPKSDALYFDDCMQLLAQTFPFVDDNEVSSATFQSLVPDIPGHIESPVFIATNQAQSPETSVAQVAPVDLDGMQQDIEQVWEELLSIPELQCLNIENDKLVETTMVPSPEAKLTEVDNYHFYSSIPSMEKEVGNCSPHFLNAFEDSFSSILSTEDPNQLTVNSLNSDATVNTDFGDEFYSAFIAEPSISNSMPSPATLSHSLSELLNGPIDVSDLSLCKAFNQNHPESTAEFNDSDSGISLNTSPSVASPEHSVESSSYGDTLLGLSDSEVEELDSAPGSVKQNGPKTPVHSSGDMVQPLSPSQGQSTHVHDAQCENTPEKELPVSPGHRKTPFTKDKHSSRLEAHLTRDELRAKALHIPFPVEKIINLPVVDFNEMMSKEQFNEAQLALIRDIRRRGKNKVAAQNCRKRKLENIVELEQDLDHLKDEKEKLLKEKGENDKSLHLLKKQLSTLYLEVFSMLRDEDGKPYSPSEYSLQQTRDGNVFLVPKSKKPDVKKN
Kind of series: Activation of Nrf2 (unknown origin) in HaCaT-ARE-Luc cells at 1 to 50 uM after 6 hrs by luciferase reporter gene assay. The series is classed as cell-based. In short, it runs like this: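 HaCaT-ARE-Luc cells (15 × 10⁴ cells/mL, DMEM with 10% FBS, 37 °C, 5% CO2) were exposed to the compounds alone at rising concentrations for 6 h. Cells were PBS-washed and lysed in Tris-phosphate pH 7.8 with Triton X-100. Luciferase activity in the cleared lysate is given as fold induction over basal.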

Series [7] concerns the target Hypoxia-inducible factor 1-alpha (Homo sapiens) (UniProt Q16665). Kind of series: Inhibition of DFX induced HIF-1 alpha (unknown origin) activation in NIH/3T3-EPO-Luc cells at 1 to 50 uM after 6 hrs by luciferase reporter gene assay. In kind it is cell-based. In short, it runs like this:
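NIH-3T3-EPO-Luc cells (15 × 10⁴ cells/mL, DMEM with 10% FBS, 37 °C) were preincubated with the compounds at rising concentrations, then given DFX (150 μM) for 6 h. Luciferase was measured in the cleared Tris-phosphate/Triton lysate and expressed as fold induction over basal.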

For series [8], the species on record is Homo sapiens. As to the kind of experiment: Activation of NF-kappaB (unknown origin) in NIH/3T3-KBF-Luc cells at 1 to 50 uM coincubated with TNF-alpha after 6 hrs by luciferase reporter gene assay. The series is classed as cell-based. In short, it runs like this: as §1
Series [9] concerns the target Signal transducer and activator of transcription 3 (Homo sapiens) (UniProt P40763). Kind of series: Inhibition of IFN gamma-induced STAT3 (unknown origin) activation in HeLa-STAT3-Luc cells at 1 to 50 uM after 6 hrs by luciferase reporter gene assay. The series is classed as cell-based. In short, it runs like this:
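HeLa-STAT3-Luc reporter cells (15 × 10⁴ cells/mL, DMEM with 10% FBS, 37 °C, 5% CO2) were preincubated with the compounds at rising concentrations, then stimulated with IFNγ for 6 h. Lysate luciferase is expressed as percent inhibition, with IFNγ-induced activity set as 100%.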

Hypoxia-inducible factor 1-alpha (Homo sapiens), sequence (Q16665 whole entry, looked up): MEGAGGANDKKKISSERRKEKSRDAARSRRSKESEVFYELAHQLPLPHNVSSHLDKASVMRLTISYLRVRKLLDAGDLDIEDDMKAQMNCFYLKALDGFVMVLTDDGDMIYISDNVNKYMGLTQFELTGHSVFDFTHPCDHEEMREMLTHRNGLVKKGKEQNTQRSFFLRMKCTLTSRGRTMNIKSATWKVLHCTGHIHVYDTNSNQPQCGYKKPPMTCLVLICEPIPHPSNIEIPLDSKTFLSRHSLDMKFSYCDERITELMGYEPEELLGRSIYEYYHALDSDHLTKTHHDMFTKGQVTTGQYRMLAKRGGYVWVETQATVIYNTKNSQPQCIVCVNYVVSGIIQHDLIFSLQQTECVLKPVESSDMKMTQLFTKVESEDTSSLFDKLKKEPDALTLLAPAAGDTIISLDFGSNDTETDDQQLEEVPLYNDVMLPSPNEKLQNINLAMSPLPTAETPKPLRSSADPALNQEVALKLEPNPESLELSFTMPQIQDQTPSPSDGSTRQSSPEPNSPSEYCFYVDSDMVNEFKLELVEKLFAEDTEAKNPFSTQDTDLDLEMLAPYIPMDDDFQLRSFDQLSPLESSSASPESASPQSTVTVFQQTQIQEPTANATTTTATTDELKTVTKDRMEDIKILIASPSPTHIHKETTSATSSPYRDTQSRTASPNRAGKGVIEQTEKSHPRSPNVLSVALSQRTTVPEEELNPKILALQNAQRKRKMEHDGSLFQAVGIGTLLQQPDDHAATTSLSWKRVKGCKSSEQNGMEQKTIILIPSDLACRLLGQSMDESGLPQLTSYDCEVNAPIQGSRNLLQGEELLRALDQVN
Signal transducer and activator of transcription 3 (Homo sapiens), sequence (P40763 whole entry): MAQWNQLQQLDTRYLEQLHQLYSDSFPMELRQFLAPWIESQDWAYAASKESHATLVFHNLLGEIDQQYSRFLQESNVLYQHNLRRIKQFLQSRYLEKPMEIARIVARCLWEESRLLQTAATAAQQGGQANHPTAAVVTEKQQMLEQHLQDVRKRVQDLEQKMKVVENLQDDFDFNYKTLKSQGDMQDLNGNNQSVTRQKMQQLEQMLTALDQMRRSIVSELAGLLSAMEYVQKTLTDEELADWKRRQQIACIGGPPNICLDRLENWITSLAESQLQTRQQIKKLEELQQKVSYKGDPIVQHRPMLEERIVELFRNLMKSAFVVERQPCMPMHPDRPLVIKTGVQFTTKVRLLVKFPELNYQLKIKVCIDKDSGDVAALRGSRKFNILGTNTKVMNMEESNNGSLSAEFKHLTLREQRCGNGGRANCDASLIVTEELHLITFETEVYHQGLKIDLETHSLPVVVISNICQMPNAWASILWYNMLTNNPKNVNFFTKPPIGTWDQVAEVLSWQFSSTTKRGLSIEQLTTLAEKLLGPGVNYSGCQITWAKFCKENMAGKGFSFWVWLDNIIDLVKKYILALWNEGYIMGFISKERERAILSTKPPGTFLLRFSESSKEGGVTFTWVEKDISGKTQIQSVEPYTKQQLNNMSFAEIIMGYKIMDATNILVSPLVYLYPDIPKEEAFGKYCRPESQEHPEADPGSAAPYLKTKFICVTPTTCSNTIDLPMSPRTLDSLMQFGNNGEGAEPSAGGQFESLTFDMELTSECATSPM

Regarding `CC(C)=CC(=O)C[C@H](C)c1ccc(C)cc1`, the 50% inhibitory concentration (IC50) in series [1] is 22.7 µM. Moreover, the inhibition result in the series filed under Homo sapiens [2] and in the series filed under Homo sapiens [3] was “Active” throughout. For the same compound, the Activity result (in [4]; in series [5]; in the series with HeLa; with HaCaT) was “Non-toxic” in each case. The result in series [6] was inactive. Moreover, in series [7], the inhibition entry was “inactive”.
As to `C=C1C=C[C@H]([C@@H](C)CC(=O)C=C(C)C)CC1`, the result (in the series listed under Homo sapiens [8]; in series [6]) was Active. In addition, in series [9], the result was inactive. In addition, the inhibition entry in series [7] is “inactive”.
